From ChEMBL document CHEMBL1158489, “Synthesis and evaluation of 4-acyl-2-thiazolylhydrazone derivatives for anti-Toxoplasma efficacy in vitro” (J Med Chem, 2009) come the findings set out here.

Activity calls are given as the source filed them. The rule behind the calls is not given here.

For the first series, the system named is Toxoplasma gondii. Put plainly: Antiparasitic activity against Toxoplasma gondii 2F tachyzoites infected in HFF assessed as parasite growth inhibition-related decrease in beta-galactosidase activity treated prior to infection measured after 5 days by spectrophotometry. Particulars: 120 h. In kind it is functional, organism-based.
Turning to `CCOC(=O)c1csc(NN=C2CCCCC2)n1`, the IC50 is 160 µM and the IC90 stood at 638 µM.
Taken in the same sequence, the figures for `CCOC(=O)c1csc(N/N=C2/CCCC(C)C2)n1` (centres undefined) were 15 µM and 46 µM.
On to `O=C(O)c1csc(NN=C2CCCCC2)n1`, for which the IC50 was ≥ 320 µM.
On the same count and under the same terms, the result for `CC1CCC(=NNc2nc(C(=O)O)cs2)CC1` (centres undefined) reads ≥ 320 µM.
Consider `CCOC(=O)c1csc(N/N=C(\C)c2ccco2)n1`, for which the half-inhibitory concentration (IC50) was determined as 49 µM and the IC90 turned out to be 161 µM.
Taken in the same sequence, the figures for `CCOC(=O)c1csc(N/N=C(\C)c2cc3ccccc3oc2=O)n1` were 21 µM and 55 µM.
The like results for `CC1CC/C(=N/Nc2nc(C(=O)O)cs2)C1` (centres undefined) were, in that order, 38 µM and 70 µM.
Taken in the same sequence, the figures for `CCOC(=O)c1csc(N/N=C2/CCCCC2C)n1` (centres undefined) were 185 µM and 508 µM.
In the case of `CC1CCC/C1=N/Nc1nc(C(=O)O)cs1` (centres undefined), the IC50 was ≥ 320 µM.
For `CCOC(=O)c1csc(N/N=C/c2cccc3ccccc23)n1`, the IC50 worked out at 52 µM and the IC90 was 182 µM.
Taken in the same sequence, the figures for `CCOC(=O)c1csc(NN=C2CCCCCC2)n1` were 77 µM and 226 µM.
The like results for `CCOC(=O)c1csc(N/N=C2/CCCC2C)n1` (centres undefined) were, in that order, 130 µM and 248 µM.
Regarding `CCOC(=O)c1csc(N/N=C/c2ccncc2)n1`, the IC50 is ≥ 320 µM.
Turning to `CCOC(=O)c1csc(NN=C2CCCC2)n1`, the IC50 is 92 µM and the IC90 came to 239 µM.
As for `CC1CCC/C(=N/Nc2nc(C(=O)O)cs2)C1` (centres undefined), the IC50 is ≥ 320 µM.
Regarding `CCOC(=O)c1csc(N/N=C/c2c[nH]c3ccccc23)n1`, the IC50 is 280 µM and the IC90 came out at 2240 µM.
On to `O=C(O)c1csc(NN=C2CCCC2)n1`, for which the IC50 is ≥ 320 µM.
Consider `CCOC(=O)c1csc(N/N=C(\C)c2ccncc2)n1`, for which the IC50 came to 64 µM and the IC90 came to 188 µM.
`CCOC(=O)c1csc(N/N=C(\C)c2cccnc2)n1`: the IC50 was found to be 34 µM and the concentration for an effect of 90% (IC90) turned out to be 86 µM.
The like results for `CCOC(=O)c1csc(N/N=C(\C)c2ccc3ccccc3c2)n1` were, in that order, 43 µM and 88 µM.
The like results for `CCOC(=O)c1csc(N/N=C/c2ccc3c(c2)OCO3)n1` were, in that order, 479 µM and 2590 µM.
Taken in the same sequence, the figures for `CC1CCCC/C1=N/Nc1nc(C(=O)O)cs1` (centres undefined) were 128 µM and 310 µM.
Turning to `CCOC(=O)c1csc(NN=C2CCC(C)CC2)n1` (centres undefined), the IC50 came out at 60 µM and the IC90 is 151 µM.
Consider `CCOC(=O)c1csc(N/N=C/c2cccnc2)n1`, for which the IC50 is 162 µM and the IC90 was found to be 398 µM.
Taken in the same sequence, the figures for `CCOC(=O)c1csc(N/N=C(\C)c2cccs2)n1` were 37 µM and 136 µM.
Taken in the same sequence, the figures for `O=C(O)c1csc(NN=C2CCCCCC2)n1` were 179 µM and 3870 µM.
Regarding `CCOC(=O)c1csc(N/N=C/c2ccco2)n1`, the IC50 was ≥ 320 µM.
For the molecule `CCOC(=O)c1csc(N/N=C(\C)c2ccccn2)n1`, the IC50 was 3 µM and the IC90 is 7 µM.
For the molecule `CCOC(=O)c1csc(N/N=C/c2cccs2)n1`, the IC50 was ≥ 320 µM.
Take `CCOC(=O)c1csc(N/N=C2/CCC(C)C2)n1` (centres undefined): the IC50 turned out to be 59 µM and the IC90 was 190 µM.
For `COc1cc(Cc2cnc(N)nc2N)cc(OC)c1OC` [TRIMETHOPRIM], the IC50 turned out to be 14 µM.

Tested on in the next series: not listed separately
In words: Cytotoxicity against human HFF by spectrophotometry. In kind it is cell-based. Particulars: HFF cells, read-out: TD50 (the source's name).
On to `CCOC(=O)c1csc(NN=C2CCCCC2)n1`, for which the CC50 is ≥ 320 µM.
Same read-out and setting: the same measure for `CCOC(=O)c1csc(N/N=C2/CCCC(C)C2)n1` (centres undefined): 84 µM; for `O=C(O)c1csc(NN=C2CCCCC2)n1`: ≥ 320 µM; for `CC1CCC(=NNc2nc(C(=O)O)cs2)CC1` (centres undefined): ≥ 320 µM.
Same read-out and setting: the result for `CCOC(=O)c1csc(N/N=C(\C)c2ccco2)n1` reads 241 µM.
As for `CCOC(=O)c1csc(N/N=C(\C)c2cc3ccccc3oc2=O)n1`, the CC50 is ≥ 320 µM.
On to `CC1CC/C(=N/Nc2nc(C(=O)O)cs2)C1` (centres undefined), for which the CC50 worked out at 82 µM.
For `CCOC(=O)c1csc(N/N=C2/CCCCC2C)n1` (centres undefined), the CC50 was ≥ 320 µM.
As to `CC1CCC/C1=N/Nc1nc(C(=O)O)cs1` (centres undefined), the CC50 was ≥ 320 µM.
On the same count and under the same terms, the same measure for `CCOC(=O)c1csc(N/N=C/c2cccc3ccccc23)n1`: ≥ 320 µM.
On the same count and under the same terms, the result for `CCOC(=O)c1csc(NN=C2CCCCCC2)n1` reads ≥ 320 µM.
Still for that read-out and setting: the same measure for `CCOC(=O)c1csc(N/N=C2/CCCC2C)n1` (centres undefined): ≥ 320 µM; for `CCOC(=O)c1csc(N/N=C/c2ccncc2)n1`: ≥ 320 µM; for `CCOC(=O)c1csc(NN=C2CCCC2)n1`: ≥ 320 µM.
As to `CC1CCC/C(=N/Nc2nc(C(=O)O)cs2)C1` (centres undefined), the CC50 is ≥ 320 µM.
Still for that read-out and setting: the result for `CCOC(=O)c1csc(N/N=C/c2c[nH]c3ccccc23)n1` reads ≥ 320 µM.
On the same count and under the same terms, the result for `O=C(O)c1csc(NN=C2CCCC2)n1` reads ≥ 320 µM; that for `CCOC(=O)c1csc(N/N=C(\C)c2ccncc2)n1`, ≥ 320 µM; that for `CCOC(=O)c1csc(N/N=C(\C)c2cccnc2)n1`, ≥ 320 µM.
On the same count and under the same terms, the same measure for `CCOC(=O)c1csc(N/N=C(\C)c2ccc3ccccc3c2)n1`: 127 µM; for `CCOC(=O)c1csc(N/N=C/c2ccc3c(c2)OCO3)n1`: ≥ 320 µM; for `CC1CCCC/C1=N/Nc1nc(C(=O)O)cs1` (centres undefined): ≥ 320 µM.
Take `CCOC(=O)c1csc(NN=C2CCC(C)CC2)n1` (centres undefined): the CC50 was ≥ 320 µM.
On the same count and under the same terms, the same measure for `CCOC(=O)c1csc(N/N=C/c2cccnc2)n1`: ≥ 320 µM; for `CCOC(=O)c1csc(N/N=C(\C)c2cccs2)n1`: ≥ 320 µM.
Same read-out and setting: the result for `O=C(O)c1csc(NN=C2CCCCCC2)n1` reads ≥ 320 µM.
On the same count and under the same terms, the result for `CCOC(=O)c1csc(N/N=C/c2ccco2)n1` reads ≥ 320 µM.
As for `CCOC(=O)c1csc(N/N=C(\C)c2ccccn2)n1`, the CC50 worked out at 6 µM.
Same read-out and setting: the result for `CCOC(=O)c1csc(N/N=C/c2cccs2)n1` reads ≥ 320 µM; that for `CCOC(=O)c1csc(N/N=C2/CCC(C)C2)n1` (centres undefined), ≥ 320 µM.
On to `COc1cc(Cc2cnc(N)nc2N)cc(OC)c1OC` [TRIMETHOPRIM], for which the CC50 was ≥ 320 µM.

Tested on in the next series: not listed separately
Put plainly: Therapeutic index, ratio of TD50 for human HFF to IC50 for Toxoplasma gondii 2F tachyzoites. As to conditions: HFF cells and Toxoplasma gondii 2F tachyzoites, read-out: TI.
With `CCOC(=O)c1csc(NN=C2CCCCC2)n1`, the selectivity ratio is 4.
Turning to `CCOC(=O)c1csc(N/N=C2/CCCC(C)C2)n1` (centres undefined), the selectivity ratio came out at 6.
On the same count and under the same terms, the same measure for `CCOC(=O)c1csc(N/N=C(\C)c2ccco2)n1`: 5; for `CCOC(=O)c1csc(N/N=C(\C)c2cc3ccccc3oc2=O)n1`: 27; for `CC1CC/C(=N/Nc2nc(C(=O)O)cs2)C1` (centres undefined): 2.
Same read-out and setting: the result for `CCOC(=O)c1csc(N/N=C2/CCCCC2C)n1` (centres undefined) reads 3.
Turning to `CCOC(=O)c1csc(N/N=C/c2cccc3ccccc23)n1`, the selectivity ratio was found to be 11.
With `CCOC(=O)c1csc(NN=C2CCCCCC2)n1`, the selectivity ratio worked out at 7.
As for `CCOC(=O)c1csc(N/N=C2/CCCC2C)n1` (centres undefined), the selectivity ratio worked out at 4.
The same measure, in the same setting: the result for `CCOC(=O)c1csc(NN=C2CCCC2)n1` reads 6; that for `CCOC(=O)c1csc(N/N=C/c2c[nH]c3ccccc23)n1`, 2.
Same read-out and setting: the result for `CCOC(=O)c1csc(N/N=C(\C)c2ccncc2)n1` reads 9.
The same measure, in the same setting: the result for `CCOC(=O)c1csc(N/N=C(\C)c2cccnc2)n1` reads 17.
As for `CCOC(=O)c1csc(N/N=C(\C)c2ccc3ccccc3c2)n1`, the selectivity ratio is 3.
The same measure, in the same setting: the result for `CCOC(=O)c1csc(N/N=C/c2ccc3c(c2)OCO3)n1` reads 1; that for `CC1CCCC/C1=N/Nc1nc(C(=O)O)cs1` (centres undefined), 4; that for `CCOC(=O)c1csc(NN=C2CCC(C)CC2)n1` (centres undefined), 9.
On to `CCOC(=O)c1csc(N/N=C/c2cccnc2)n1`, for which the selectivity ratio amounted to 4.
Still for that read-out and setting: the same measure for `CCOC(=O)c1csc(N/N=C(\C)c2cccs2)n1`: 15; for `O=C(O)c1csc(NN=C2CCCCCC2)n1`: 3; for `CCOC(=O)c1csc(N/N=C(\C)c2ccccn2)n1`: 2.
Same read-out and setting: the result for `CCOC(=O)c1csc(N/N=C2/CCC(C)C2)n1` (centres undefined) reads 10; that for `COc1cc(Cc2cnc(N)nc2N)cc(OC)c1OC` [TRIMETHOPRIM], 41.

A further series deals with Toxoplasma gondii. Put plainly: Antiparasitic activity against Toxoplasma gondii 2F tachyzoites infected in HFF assessed as inhibition of intracellular parasite replication at 25 uM treated 2 hrs postinfection measured after 26 hrs using DAPI staining by fluorescence microscopy relative to control. It is filed as functional, organism-based.
Details: not given
The procedure, abridged:
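HFF monolayers inoculated with tachyzoites, 2 h incubation, then compound (final 25 μM) or DMSO control added to medium. Replication ran 26 h; monolayers fixed, permeabilized, immunolabelled with Rb anti-p30 (SAG1) and goat anti-rabbit Alexa Fluor 594 (red), imaged by fluorescence.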
Consider `CCOC(=O)c1csc(N/N=C(\C)c2ccccn2)n1`, for which the result was Active.

In the next series the test system is Toxoplasma gondii. In words: Antiparasitic activity against Toxoplasma gondii 2F tachyzoites infected in HFF assessed as inhibition of tachyzoite host cell invasion at 25 uM treated 20 mins prior to infection measured after 1 hr using DAPI staining by immunofluorescence microscopy relative to control. In kind it is functional. Also on record: scale not given: the % may be the effect or the level left.
Details: not given
The procedure, abridged:
(§1)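 Tachyzoites (strain 2F) preincubated with compound or DMSO (final 25 μM) at room temperature 20 min, then added to HFF monolayers; 1 h at 37 °C, 5% CO2, rinsed and fixed. Red/green sequential staining: attached/extracellular parasites labelled Rb anti-p30 with Alexa Fluor 594 (red), penetrated/intracellular green, host nuclei blue. Penetrated and attached counts compared with DMSO control.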
Take `CCOC(=O)c1csc(NN=C2CCCCC2)n1`: the Activity was found to be 45%.
Same read-out and setting: the result for `CCOC(=O)c1csc(N/N=C2/CCCC(C)C2)n1` (centres undefined) reads 48%.
Still for that read-out and setting: the same measure for `O=C(O)c1csc(NN=C2CCCCC2)n1`: 45%; for `CC1CC/C(=N/Nc2nc(C(=O)O)cs2)C1` (centres undefined): 47%.
Still for that read-out and setting: the result for `CCOC(=O)c1csc(N/N=C/c2cccc3ccccc23)n1` reads 35%; that for `CCOC(=O)c1csc(N/N=C/c2ccncc2)n1`, 49%.
Take `CCOC(=O)c1csc(N/N=C(\C)c2ccc3ccccc3c2)n1`: the Activity was 45%.
Consider `CCOC(=O)c1csc(N/N=C(\C)c2ccccn2)n1`, for which the Activity was 147%.
As for `CCOC(=O)c1csc(N/N=C2/CCC(C)C2)n1` (centres undefined), the Activity was 48%.

For a further series, the system named is Toxoplasma gondii. In words: Antiparasitic activity against Toxoplasma gondii 2F tachyzoites infected in HFF assessed as decrease in parasite penetration and attachment to host cell at 25 uM treated 20 mins prior to infection measured after 1 hr using DAPI staining by immunofluorescence microscopy relative to control. It is filed as functional. Also on record: scale not given: the % may be the effect or the level left.
Details: not given
The method in brief: as §1
With `CCOC(=O)c1csc(N/N=C/c2cccc3ccccc23)n1`, the Activity is 47%.
Same read-out and setting: the result for `O=C(O)c1csc(NN=C2CCCC2)n1` reads 47%.
